In one data set the test system is THP-1 cells. Description: Cytokine expression in THP-1 monocytes. It is filed as cell-based, human. As to conditions: GM 2-8 mM. In a few lines:
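THP-1 cells were kept in RPMI 1640 with 10% heat-inactivated FBS. They were seeded at 100,000 cells/well in half-serum medium and stimulated immediately, with MDP 0.4 mM as control. Total RNA was extracted and cytokine transcripts were measured by RT-qPCR; n = 4.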

A further data set deals with mTLR4/mMD2 (wt / F126A) (Mus musculus, UniProt Q9JHF9+Q9QUK6, F126A). Description: NF-κB SEAP in HEK-Blue Null1, mTLR4 wt / mMD2 F126A. Conditions: GM 0.4, 0.2 mM; LPS 100 ng/mL; 24 h. Format: cell-based. In a few lines: (§1)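 Point mutants of mTLR4 or mMD2 were made by site-directed mutagenesis. HEK-Blue Null1 cells were co-transfected by lipofection for 16 h with 500 ng total of mTLR4 and Myc-tagged mMD2 plasmids (1:1); mock wells received lipofection reagent only. After a medium change the next day, cells were treated for 24 h. NF-κB SEAP was measured and normalised to water-treated samples; data are mean ± s.e.m., n = 3.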

Another data set has as its system WT C57BL/6 J mice. Description: DSS-induced colitis model in WT mice. It is filed as in vivo, mouse. As to conditions: GM 10 mg/kg i.p. daily. In a few lines: (§2)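 Male SPF C57BL/6J mice aged 7–8 weeks, WT or Tlr4-/- (bred in house), were age-, weight- and sex-matched. They drank 3% (w/v) DSS water for 7 days and were then euthanised. Test compound (10 mg/kg) or PBS (5 mL/kg) was given i.p. daily from 2 days before DSS until the end. Body weight was recorded daily.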

The next data set addresses mTLR4/mMD2 (Q339A / wt) (Mus musculus, UniProt Q9JHF9+Q9QUK6, Q339A). Description: NF-κB SEAP in HEK-Blue Null1, mTLR4 Q339A / mMD2 wt. It is filed as cell-based. Conditions: GM 0.4, 0.2 mM, 24 h. In a few lines: as §1
A further data set deals with NOD1 (Homo sapiens, UniProt Q9Y239). Description: HEK-Blue NOD1 SEAP reporter assay. It is filed as cell-based. As to conditions: GM, M 20 μM; 18 h. In a few lines: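 HEK-Blue hNod1 or hNod2 cells were seeded at 50,000 cells/well in DMEM/10% FBS without selection antibiotics and stimulated at once for 18 h (n = 3). Supernatant was mixed 1:4 with Quanti-Blue and incubated 6 h at 37 °C, and absorbance was read at 620 nm. Values were blanked against water-treated wells, and the respective parental Null cell readouts were subtracted.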
For orientation: In a reporter assay the amount or activity of a reporter protein is the signal.

Data set [1] deals with IRF signaling in RAW-Dual WT cells. Briefly: RAW-Dual WT IRF reporter. Format: cell-based, mouse. Conditions: 24 h.
The next data set has as its target mTLR4/mMD2 (wt / F119A) (Mus musculus, UniProt Q9JHF9+Q9QUK6, F119A). Description: NF-κB SEAP in HEK-Blue Null1, mTLR4 wt / mMD2 F119A. It is filed as cell-based. Conditions: GM 0.4, 0.2 mM, 24 h. In a few lines: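 Site-directed mTLR4 or mMD2 variants were made by mutagenesis. HEK-Blue Null1 cells were co-transfected 16 h with 500 ng mTLR4 and mMD2-Myc plasmids (1:1) by lipofection; mock cells got water/Lipofectamine. After a medium change, cells were treated 24 h. Supernatant SEAP was measured with Quanti-Blue (37 °C, 6 h, A620), normalized to H2O-treated cells; mean ± s.e.m., n = 3.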

Data set [2] deals with NF-κB signaling in RAW-Dual Tlr4-/- cells. Description: RAW-Dual Tlr4-/- NF-κB reporter. It is filed as cell-based, mouse. Conditions: 24 h. The procedure, abridged: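 RAW-Dual cells (WT or Tlr4-/-) were seeded at 100,000 cells/well in complete DMEM without selection antibiotics, 24 h before treatment. Test compounds were added for 24 h (n = 3). NF-κB-driven SEAP was read by mixing supernatant 1:4 with Quanti-Blue, incubating 6 h at 37 °C and measuring absorbance at 620 nm, blanked against water-treated wells.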

Data set [3] concerns NF-κB p65 and MAPK p38 phosphorylation in Tlr4-/- BMDMs. Description: Immunoblot of p65 and p38 phosphorylation in Tlr4-/- BMDMs. It is filed as cell-based, mouse. Conditions: GM 5 mM. In a few lines: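 Bone-marrow macrophages from WT or Tlr4-/- C57BL/6J mice were stimulated directly with 5 mM test compound or 500 ng/mL LPS. Cells were lysed in Tris/SDS/Triton buffer with protease and phosphatase inhibitors plus 10 mM DTT and boiled, then run on SDS-PAGE and transferred to PVDF. Blots were probed with rabbit antibodies to total or phospho-p65, total or phospho-p38 and GAPDH (1:1000, 4 °C overnight), then HRP anti-rabbit (1:5000).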
Background: A western blot detects proteins with antibodies after separation by electrophoresis.

Another data set has as its system WT BMDMs. Briefly: Cytokine secretion by WT BMDMs. As to conditions: GM 4 mM, PB-resin, 24 h. It is filed as cell-based, mouse. The procedure, abridged:
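Bone-marrow macrophages were derived from female C57BL/6J mice (GM-CSF or L929 supernatant, 6 days) and moved to serum-free IMDM. They were given 4 mM test compound or 100 ng/mL LPS for 24 h, each either untreated or first neutralised with polymyxin B resin. Supernatants were cleared at 16,000 × g and TNF-α was measured by sandwich ELISA, with samples prediluted in 1% BSA/PBS when needed.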

Data set [4] deals with WT bone-marrow-derived macrophages (BMDMs). Briefly: Cytokine gene expression in WT BMDMs. As to conditions: GM 2-8 mM, M 8 mM. Format: cell-based, mouse. The procedure, abridged:
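Marrow was flushed from the femur and tibia of female SPF C57BL/6J mice and red cells were lysed (NH4Cl/KHCO3). Cells at 200,000 cells/mL were differentiated for 6 days in IMDM with 20 ng/mL GM-CSF or 10% L929 supernatant, then switched to serum-free IMDM. Test compounds were added for 24 h (n = 3). Cytokine transcripts were measured by RT-qPCR (2-ΔΔCt, normalised to β-act).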

For a further data set, the system named is WT mice sera. Briefly: Multiplex immunoassay of serum cytokines and chemokines in mice. Format: in vivo, mouse. Conditions: GM 10 mg/kg i.p. daily, no DSS. In a few lines: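 Mice received daily intraperitoneal injections, with PBS (5 mL/kg) as vehicle. Serum was analysed with a bead-based inflammatory cytokine/chemokine panel according to the kit protocol, read on a flow cytometer with a high-throughput sampler.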

Data set [5] deals with murine bone marrow-derived dendritic cells (cDC2). Description: CD80/86 surface expression in cDC2s of BMDCs. It is filed as cell-based, mouse. Conditions: 50, 100, 200 μM, 18 h. The procedure, abridged: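 Bone marrow from femur and tibia of C57BL/6J female mice was red-cell-lysed and plated at 2,000,000 cells/mL in medium with FLT3 ligand-containing supernatant, with feeding on days 3 and 6. DCs were reseeded at 2,000,000 cells/well and stimulated 18 h. Cells were Fc-blocked, stained with anti-CD80, anti-CD86 and live/dead dye, and analysed by flow cytometry as MFI in gated cDC2s.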

Another data set concerns Tlr4-/- C57BL/6 J mice. Description: DSS-induced colitis model in Tlr4-/- mice. Format: in vivo, mouse. As to conditions: GM 10 mg/kg i.p. daily, 3% DSS. The procedure, abridged:
as §2

NOD1, sequence (Q9Y239 whole entry): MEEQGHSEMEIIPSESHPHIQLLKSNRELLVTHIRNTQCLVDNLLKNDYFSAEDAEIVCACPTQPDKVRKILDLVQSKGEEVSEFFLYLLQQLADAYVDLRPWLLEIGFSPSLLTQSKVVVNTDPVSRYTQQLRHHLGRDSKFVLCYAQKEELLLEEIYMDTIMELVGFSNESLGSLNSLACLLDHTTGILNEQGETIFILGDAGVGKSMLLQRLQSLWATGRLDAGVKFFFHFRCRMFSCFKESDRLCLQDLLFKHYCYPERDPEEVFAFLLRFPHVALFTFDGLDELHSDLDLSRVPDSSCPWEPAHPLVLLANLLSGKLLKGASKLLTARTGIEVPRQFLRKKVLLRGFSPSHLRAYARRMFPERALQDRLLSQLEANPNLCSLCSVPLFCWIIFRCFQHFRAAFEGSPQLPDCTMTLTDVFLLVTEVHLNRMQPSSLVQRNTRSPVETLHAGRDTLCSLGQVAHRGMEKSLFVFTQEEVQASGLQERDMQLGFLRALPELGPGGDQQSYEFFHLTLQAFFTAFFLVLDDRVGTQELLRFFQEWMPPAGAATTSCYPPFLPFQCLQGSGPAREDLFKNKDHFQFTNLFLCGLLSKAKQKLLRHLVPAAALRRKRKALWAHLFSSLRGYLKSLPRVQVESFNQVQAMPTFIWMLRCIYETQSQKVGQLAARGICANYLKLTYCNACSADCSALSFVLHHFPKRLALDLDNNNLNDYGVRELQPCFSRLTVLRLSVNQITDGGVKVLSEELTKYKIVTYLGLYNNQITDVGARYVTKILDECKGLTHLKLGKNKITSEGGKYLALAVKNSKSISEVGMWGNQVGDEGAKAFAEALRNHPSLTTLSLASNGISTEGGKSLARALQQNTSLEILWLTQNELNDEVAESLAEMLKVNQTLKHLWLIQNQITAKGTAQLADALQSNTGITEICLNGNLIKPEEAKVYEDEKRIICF
mTLR4/mMD2 (Q339A / wt), sequence (Q9QUK6 26-835 Q339A): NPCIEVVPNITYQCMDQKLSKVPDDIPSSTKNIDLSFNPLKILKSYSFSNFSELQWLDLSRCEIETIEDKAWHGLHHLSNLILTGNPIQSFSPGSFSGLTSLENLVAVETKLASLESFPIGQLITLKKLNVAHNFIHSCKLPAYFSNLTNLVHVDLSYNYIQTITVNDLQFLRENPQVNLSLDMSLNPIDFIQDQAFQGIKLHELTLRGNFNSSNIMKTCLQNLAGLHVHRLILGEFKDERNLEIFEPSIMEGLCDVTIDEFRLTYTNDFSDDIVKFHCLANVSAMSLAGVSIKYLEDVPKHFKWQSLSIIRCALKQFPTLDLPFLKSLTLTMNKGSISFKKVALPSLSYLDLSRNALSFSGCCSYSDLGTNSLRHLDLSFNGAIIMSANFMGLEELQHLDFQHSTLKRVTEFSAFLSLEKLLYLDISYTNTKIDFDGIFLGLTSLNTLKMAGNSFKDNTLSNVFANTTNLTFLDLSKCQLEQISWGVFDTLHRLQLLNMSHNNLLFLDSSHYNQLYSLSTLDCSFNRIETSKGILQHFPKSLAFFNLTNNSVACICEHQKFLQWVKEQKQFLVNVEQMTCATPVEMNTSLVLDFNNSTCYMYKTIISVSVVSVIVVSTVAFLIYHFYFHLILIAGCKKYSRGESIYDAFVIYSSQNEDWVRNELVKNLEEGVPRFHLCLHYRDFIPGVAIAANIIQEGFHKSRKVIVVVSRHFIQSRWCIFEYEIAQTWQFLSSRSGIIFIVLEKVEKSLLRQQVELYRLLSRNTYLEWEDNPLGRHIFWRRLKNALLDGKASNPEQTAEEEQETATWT
mTLR4/mMD2 (Q339A / wt), sequence (Q9JHF9 19-160): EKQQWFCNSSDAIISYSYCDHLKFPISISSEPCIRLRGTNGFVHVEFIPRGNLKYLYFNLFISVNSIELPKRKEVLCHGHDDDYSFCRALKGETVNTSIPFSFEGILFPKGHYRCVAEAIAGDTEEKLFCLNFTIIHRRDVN
mTLR4/mMD2 (wt / F126A), sequence (Q9QUK6 26-835): as the sequence (Q9QUK6 26-835 Q339A) above, with A314Q counted along it
mTLR4/mMD2 (wt / F126A), sequence (Q9JHF9 19-160 F126A): as the sequence (Q9JHF9 19-160) above, with F108A counted along it
mTLR4/mMD2 (wt / F119A), sequence (Q9QUK6 26-835): as the sequence (Q9QUK6 26-835 Q339A) above, with A314Q counted along it
mTLR4/mMD2 (wt / F119A), sequence (Q9JHF9 19-160 F119A): as the sequence (Q9JHF9 19-160) above, with F101A counted along it

With `CC(=O)N[C@H]1[C@H](O[C@H]2[C@H](O[C@H](C)C(=O)O)[C@@H](NC(C)=O)C(O)O[C@@H]2CO)O[C@H](CO)[C@@H](O)[C@@H]1O` (stereo partly drawn) [GM, N-acetylglucosamine-β−1,4-N-acetylmuramic acid], in the data set with THP-1 cells, the “Immuno-stimulatory activity in THP-1 (in words)” value is on record as “dose-dependent immuno-stimulatory activity”. Moreover, the “Effect of mutation mMD-2_F126 on NF-κB activity (in words)” value on mTLR4/mMD2 (wt / F126A) is reported as “abrogated NF-κB activation”. In the data set with WT C57BL/6 J mice (3% DSS), the “H&E-stained colonic tissue, WT DSS mice” value was “reduced epithelial erosion and mononuclear cell infiltration”. Besides, in the data set with WT C57BL/6 J mice (3% DSS, RT-qPCR), the “Colonic Il10, WT DSS mice” value is “no significant change in Il10 was observed”; the “Colonic cytoprotective factors Keap1 and Hspb1, WT DSS mice” value was “upregulated”; the “Colonic expression of Tnfa, Il1b, Ccl2, WT DSS mice” value was “significantly suppressed”. The Morbidity in mice result in the data set with WT C57BL/6 J mice (without DSS treatment) is “did not result in any morbidity in mice”. The “Effect of mutation mTLR4 Q339 on NF-κB activity (in words)” value at mTLR4/mMD2 (Q339A / wt) is “abolished GM-triggered NF-κB activity”. Also, at NOD1, the “NOD1 activation in HEK-Blue reporter cells (in words)” value is listed as “unable to activate NOD1/2”. Moreover, in data set [1], the “IRF signaling in RAW-Dual WT cells (in words)” value was “dose-dependent activation of both NF-κB and IRF signaling”. Moreover, the “Effect of mutation mMD-2_F119 on NF-κB activity (in words)” value on mTLR4/mMD2 (wt / F119A) is given as “did not significantly impair the activity of GM”. In addition, the “NF-κB signaling in RAW-Dual Tlr4-/- cells (in words)” value in [2] is on record as “minimal activity”. The “p65 and p38 phosphorylation in Tlr4-/- BMDMs” value in [3] was “absence of p65 and p38 phosphorylation”. Also, the “TNF-α induction in BMDMs after polymyxin B neutralization (in words)” value in the data set on WT BMDMs is listed as “unaffected by polymyxin B neutralization”. For the same compound, the “Immuno-stimulatory activity (TNF-α, IL-6) in BMDMs (in words)” value in data set [4] is listed as “dose-dependent immuno-stimulatory activity”. Also, the “Circulating cytokines and chemokines in mice, GM alone” value in the data set with WT mice sera is “does not significantly alter circulating cytokines and chemokines in mice”. In data set [5], the “CD80/86 surface markers in cDC2 population of BMDCs (in words)” value is recorded as “upregulates CD80/86 surface marker expressions”. In the data set with Tlr4-/- C57BL/6 J mice, the “DSS-induced colitis in Tlr4-/- mice: weight loss and colonic shortening” value was “failed to prevent weight loss and colonic shortening”. In the data set with Tlr4-/- C57BL/6 J mice (RT-qPCR), the “Cytoprotective responses in colitis Tlr4-/- mice” value was “No upregulation of cytoprotective responses”.

The record behind these values is PMC12219203 (Nature Communications, 2025).
